Series [1] deals with SK-MEL-28. Description: Induction of mitochondrial membrane potential depolarization in human SK-MEL-28 cells at 200 uM after 24 hrs by JC-1 staining based flow cytometry. Type of series: functional, cell-based. Put shortly: (§1)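 Cells were kept in […] with 10% FBS at 37 C and 5% CO2. They were plated at 1 × 10⁴ cells/well and treated after adhesion. They were then PBS-washed and stained with JC-1 ([…]) for 30 min at 37 C, then trypsinized and centrifuged. Flow cytometry acquired 10,000 events (excitation 488 nm, emission 529/590 nm). Read-out was the ratio of mean green to red fluorescence, from two independent assays.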
Background: In flow cytometry, cells or beads pass a laser one at a time.

Series [2] relates to HUVEC. Description: Induction of mitochondrial membrane potential depolarization in HUVEC at 200 uM after 24 hrs by JC-1 staining based flow cytometry. Format: cell-based. The conditions noted are these: human. Put shortly:
as §1

The subject of series [3] is HUVEC. Description: Induction of apoptosis in HUVEC at 0.1 to 1 uM after 48 hrs by Annexin V-FITC/propidium iodide staining-based flow cytometry. The conditions noted are these: human. Type of series: cell-based. The essentials: (§2)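 After adhesion, 1 × 10⁴ cells/well were exposed for 48 h with medium control and 0.1% DMSO vehicle. Cells washed with PBS, trypsinized and centrifuged (600 × g, 10 min). Stained with FITC-Annexin V (1:100 in binding buffer, 30 min) and propidium iodide, then read by flow cytometry for apoptotic, late apoptotic and necrotic fractions; three independent assays.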

For series [4], the system named is SK-MEL-28. Description: Induction of apoptosis in human SK-MEL-28 cells assessed as increase in necrotic cells at 0.1 to 1 uM after 48 hrs by Annexin V-FITC/propidium iodide staining-based flow cytometry. Type of series: functional, cell-based. Put shortly:
as §2

Series [5] has as its system HUVEC. Nature of the series: Cytotoxicity against HUVEC assessed as reduction in cell proliferation at 0.1 to 1 uM after 14 to 48 hrs by trypan blue staining based haemocytometer method. The conditions noted are these: human. The essentials:
(§3)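 1 × 10⁴ cells/well in […] plus 10% FBS, treated after adhesion for 14, 24 or 48 h alongside medium control, 0.1% DMSO vehicle and 10% DMSO positive control. Cell number counted by trypan blue exclusion under optical microscopy; three independent assays.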

The subject of series [6] is SK-MEL-28. Nature of the series: Cytotoxicity against human SK-MEL-28 cells assessed as reduction in cell proliferation at 0.1 to 1 uM after 14 to 48 hrs by trypan blue staining based haemocytometer method. Type of series: functional. The essentials: as §3
The test system of series [7] is HUVEC. Nature of the series: Induction of apoptosis in HUVEC assessed as increase in necrotic cells at 0.1 to 1 uM after 48 hrs by Annexin V-FITC/propidium iodide staining-based flow cytometry. As to conditions: human. Format: cell-based. Put shortly: as §2
Series [8] relates to SK-MEL-28. Description: Cytotoxicity against human SK-MEL-28 cells assessed as impairment in cell metabolism at 0.1 to 1 uM after 24 to 48 hrs by MTT assay. Type of series: functional, cell-based. Put shortly:
(§4)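 Cells maintained in […] with 10% FBS at 37 C, 5% CO2. 1 × 10³ cells/well plated, allowed 24 h adhesion, then treated in medium for 14, 24 or 48 h; vehicle 0.1% DMSO, 10% DMSO positive control. MTT converted to formazan, dissolved in DMSO, read at 570 nm. Expressed as % of untreated (RPMI-only) control; mean of three independent assays.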

The subject of series [9] is HUVEC. Description: Induction of mitochondrial membrane potential depolarization in HUVEC at 0.1 to 1 uM after 48 hrs by JC-1 staining based flow cytometry. Format: cell-based. The conditions noted are these: human. The essentials:
(§5)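 1 × 10⁴ cells/well exposed 48 h after adhesion; medium control and 0.1% DMSO vehicle. Washed, stained with JC-1 for 30 min at 37 C, 5% CO2, then trypsinized and run on flow cytometry, 10,000 events; excitation 488 nm, emission 529 and 590 nm. Valinomycin positive control. Output: green-to-red mean fluorescence ratio; two independent assays.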

The subject of series [10] is SK-MEL-28. Description: Induction of apoptosis in human SK-MEL-28 cells at 0.1 to 1 uM after 48 hrs by Annexin V-FITC/propidium iodide staining-based flow cytometry. Format: functional, cell-based. Put shortly: as §2
Series [11] deals with SK-MEL-28. Description: Induction of apoptosis in human SK-MEL-28 cells assessed as increase in late apoptotic cells at 0.1 to 1 uM after 48 hrs by Annexin V-FITC/propidium iodide staining-based flow cytometry. Format: functional, cell-based. Put shortly:
as §2

The subject of series [12] is HUVEC. Description: Cytotoxicity against HUVEC assessed as impairment in cell metabolism at 0.1 to 1 uM after 24 to 48 hrs by MTT assay. Format: ADME, cell-based. The conditions noted are these: human. Put shortly: as §4
(Tetrazolium assays rely on reduction of a dye to a coloured formazan, in cell work by metabolically active cells.)

The subject of series [13] is SK-MEL-28. Description: Induction of mitochondrial membrane potential depolarization in human SK-MEL-28 cells at 0.1 to 1 uM after 48 hrs by JC-1 staining based flow cytometry. Format: functional, cell-based. Put shortly: as §5
For series [14], the system named is HUVEC. Nature of the series: Induction of apoptosis in HUVEC assessed as increase in late apoptotic cells at 0.1 to 1 uM after 48 hrs by Annexin V-FITC/propidium iodide staining-based flow cytometry. The conditions noted are these: human. Type of series: cell-based. Put shortly:
as §2

Calls of active or inactive are those of the source. No cut-off for these calls is given here.

Drawing on ChEMBL document CHEMBL3779846, “Evaluation of toxicity on epithelial and tumor cells of biaryl dipeptide tyrosines” (Eur J Med Chem, 2016), this text covers Activity for 2 compounds.

As to `CC(C)[C@@H]1NC(=O)[C@H](C)OC(=O)[C@@H](C(C)C)NC(=O)[C@@H](C(C)C)OC(=O)[C@H](C(C)C)NC(=O)[C@H](C)OC(=O)[C@@H](C(C)C)NC(=O)[C@@H](C(C)C)OC(=O)[C@H](C(C)C)NC(=O)[C@H](C)OC(=O)[C@@H](C(C)C)NC(=O)[C@@H](C(C)C)OC1=O` [VALINOMYCIN], the outcome in the series with SK-MEL-28 [1] was Active. Besides, the Activity entry in the series with HUVEC [2] is on record as “Toxic”.

On to `COC(=O)[C@H](Cc1ccc(O)c(-c2ccc(OC)cc2)c1)NC(=O)[C@H](Cc1ccc(O)c(-c2ccc(OC)cc2)c1)NC(=O)OC(C)(C)C`, for which the Activity result with HUVEC [3], in the series on HUVEC [5], in the series with HUVEC [7], with HUVEC [9], with HUVEC [12] and in the series with HUVEC [14] was “Non-toxic” throughout. Further, the result in the series on SK-MEL-28 [4], in the series on SK-MEL-28 [10], in the series on SK-MEL-28 [11] and in the series with SK-MEL-28 [13] was inactive. For the same compound, the outcome in the series on SK-MEL-28 [6] and in the series with SK-MEL-28 [8] was Active.
